Published values from different studies.
Target: Myosin-IIIb (MYO3B, Homo sapiens, UniProt Q8WXR4)
Sequence (Q8WXR4 1-1341, as in one of the studies): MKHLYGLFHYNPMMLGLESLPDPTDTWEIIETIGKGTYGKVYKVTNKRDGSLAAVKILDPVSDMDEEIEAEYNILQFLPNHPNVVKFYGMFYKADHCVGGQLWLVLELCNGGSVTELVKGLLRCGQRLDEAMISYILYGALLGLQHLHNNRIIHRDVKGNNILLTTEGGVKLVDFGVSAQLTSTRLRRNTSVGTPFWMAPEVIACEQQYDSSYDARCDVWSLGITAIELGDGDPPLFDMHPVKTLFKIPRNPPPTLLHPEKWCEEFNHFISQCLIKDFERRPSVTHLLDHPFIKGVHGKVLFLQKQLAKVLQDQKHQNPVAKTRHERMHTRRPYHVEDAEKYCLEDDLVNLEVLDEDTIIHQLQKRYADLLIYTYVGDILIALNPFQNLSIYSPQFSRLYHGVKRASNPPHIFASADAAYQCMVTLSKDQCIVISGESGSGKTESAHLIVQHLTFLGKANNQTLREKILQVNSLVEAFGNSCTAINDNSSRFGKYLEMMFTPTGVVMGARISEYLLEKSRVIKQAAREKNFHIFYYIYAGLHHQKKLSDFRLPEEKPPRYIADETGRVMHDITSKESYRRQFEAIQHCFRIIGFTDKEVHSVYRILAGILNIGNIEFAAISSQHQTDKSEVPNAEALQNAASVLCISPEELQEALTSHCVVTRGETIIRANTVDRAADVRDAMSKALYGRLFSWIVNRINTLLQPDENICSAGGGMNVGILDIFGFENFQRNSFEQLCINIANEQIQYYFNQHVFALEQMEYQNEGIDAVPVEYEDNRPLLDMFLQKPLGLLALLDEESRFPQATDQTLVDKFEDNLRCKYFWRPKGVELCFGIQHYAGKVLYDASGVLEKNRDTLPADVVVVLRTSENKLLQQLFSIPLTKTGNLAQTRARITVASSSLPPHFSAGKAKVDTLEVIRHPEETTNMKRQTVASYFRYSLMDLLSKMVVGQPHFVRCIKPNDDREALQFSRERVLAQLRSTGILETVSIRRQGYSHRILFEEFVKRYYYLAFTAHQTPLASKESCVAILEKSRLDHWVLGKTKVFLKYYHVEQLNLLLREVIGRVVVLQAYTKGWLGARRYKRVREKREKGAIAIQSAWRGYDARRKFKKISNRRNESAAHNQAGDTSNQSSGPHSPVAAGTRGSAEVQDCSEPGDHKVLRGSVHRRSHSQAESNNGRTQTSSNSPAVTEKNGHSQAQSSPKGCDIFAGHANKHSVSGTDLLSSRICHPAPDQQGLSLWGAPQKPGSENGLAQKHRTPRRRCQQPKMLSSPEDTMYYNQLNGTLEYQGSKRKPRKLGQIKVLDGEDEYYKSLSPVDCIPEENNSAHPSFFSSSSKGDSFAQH

COc1cnc(Nc2cccc(S(N)(=O)=O)c2)nc1N1CCN(c2ccccc2)C(=O)C1  remaining binding (binding; competition with immobilised ligand; 1 µM): 94%
O=C(NCC1CCOCC1)c1n[nH]cc1NC(=O)c1c(F)cccc1F  remaining binding (binding; competition with immobilised ligand; 1 µM): 100%
c1cnn2ncc(-c3ccnc(N4CCC45COC5)n3)c2c1  remaining binding (binding; 1 µM): 100%
CS(=O)(=O)c1cc(C2(NC(=O)c3cncc4c3cnn4-c3ccc(F)cc3)CC2)ccn1  remaining binding (cell-free assay; competition with immobilised ligand; 1 µM): 100%
O=C(NCCCN1CCOCC1)c1ccc(Nc2ncc(Cl)c(-c3ccc(Cl)s3)n2)cc1  remaining binding (binding; competition with immobilised ligand; 1 µM): 100%
C[C@@H]1CCN(c2nccc(-c3cnn4ncccc34)n2)C1  remaining binding (binding; 1 µM): 100%
O=C(c1ccc(Nc2ncc(Cl)c(-c3cc4ccccc4s3)n2)cc1)N1CCC(N2CCCC2)CC1  remaining binding (binding; competition with immobilised ligand; 1 µM): 100%
CN(c1nccc(-c2cnn3ncccc23)n1)C1CC1  remaining binding (binding; 1 µM): 83%
CNC(=O)[C@@H]1CC[C@@H](n2c(-c3ccc4cnccc4c3)nc3ccc(C(=O)NCc4cccc(C(N)=O)c4)cc32)C1  remaining binding (binding; competition with immobilised ligand; 1 µM): 98%
C=CC(=O)N1CCC(C(=O)NCC(=O)N2CCN(c3nc(-c4cnc(N)nc4C(F)F)nc(N4CCOCC4)n3)CC2)CC1  remaining binding (binding; competition with immobilised ligand; 1 µM): 96%
O=C(N[C@H]1CCCCC/C=C\C2C[C@@]2(C(=O)O)NC(=O)[C@@H]2C[C@@H](Oc3ccncc3)CN2C1=O)OC1CCCC1 (stereo partly drawn)  remaining binding (binding; competition with immobilised ligand; 1 µM): 38%
CN(C)c1nccc(-c2cnn3ncccc23)n1  remaining binding (binding; 1 µM): 100%
C[C@@H](c1cccc(C#N)c1)n1cc(Cl)cc(C(N)=O)c1=N  remaining binding (binding; competition with immobilised ligand; 1 µM): 100%
O=C(c1ccc(Nc2ncc(Cl)c(-c3ccc(Cl)s3)n2)cc1)N1CCC(N2CCCC2)CC1  remaining binding (binding; competition with immobilised ligand; 1 µM): 100%
CNCc1ccccc1-c1csc([C@@H](C)Nc2nc(C)nc3cc(OC)c(OC)cc23)c1  remaining binding (cell-free assay; competition with immobilised ligand; 1 µM): 47%
Cc1cnn2ncc(-c3ccnc(N(C)C)n3)c2c1  remaining binding (binding; 1 µM): 80%
CCC(=O)N[C@@H]1CC[C@H](C(=O)N(C)c2ccc(-c3nc4ccccc4o3)cc2)C1  remaining binding (cell-free assay; competition with immobilised ligand; 1 µM): 100%
C[C@@H](c1ccc(-n2cnc3c(N)ncnc32)cc1)N1CCc2nn(C)c(Cc3ccccc3)c2C1=O  remaining binding (binding; competition with immobilised ligand; 0.1 µM): 77%
CC1=C(C#N)C(c2ccc3c(c2)c(NC(=O)c2ccccc2C)nn3C)C(C#N)=C(C)N1  remaining binding (binding; competition with immobilised ligand; 1 µM): 100%
N[C@H]1CCN(c2nccc(-c3cnn4ncccc34)n2)C1  remaining binding (binding; 1 µM): 100%
CCN1CCN(Cc2ccc(C(=O)Nc3ccc(C)c(Oc4ccc5c(c4)CC(=O)N5)c3)cc2C(F)(F)F)CC1  remaining binding (binding; competition with immobilised ligand; 1 µM): 100%
